From ChEMBL document CHEMBL1933001, “LDV peptidomimetics equipped with biotinylated spacer-arms: synthesis and biological evaluation on CCRF-CEM cell line” (Bioorg Med Chem Lett, 2012)
Calls of active or inactive are those of the source. No cut-off for these calls is given here.

Columns and labels:
Integrin alpha-4/beta-1 [1] = biological target: T1, Integrin alpha-4/beta-1 (Homo sapiens, UniProt P05556+P13612); assay: Detachment of pre-adhered alpha4beta1 integrin expressed in calcein-labelled human CCRF-CEM cells from fibronectin at 1 to 500 uM after 24 to 48 hrs by MTT assay; assay type: cell-based
Integrin alpha-4/beta-1 [2] = biological target: T1, Integrin alpha-4/beta-1; assay: Inhibition of alpha4beta1 integrin expressed in human CCRF-CEM cells assessed as cell adhesion to fibronectin after 1 hr by fluorimetry analysis; assay type: cell-based
Outline: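 Calcein-prelabelled CCRF-CEM cells (α4β1-expressing T lymphoblast-like line) were added to plates coated with fibronectin (10 µg/mL). Incubation was 1 h at 37 °C with or without increasing compound doses (1–500 µM). Adherent cells were quantified by fluorescence, and IC50 was derived from the inhibition of adhesion.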

Integrin alpha-4/beta-1 [3] = biological target: T1, Integrin alpha-4/beta-1; assay: Binding affinity to alpha4beta1 integrin expressed human CCRF-CEM cells at 100 uM after 24 hrs by alexa-conjugated streptavidin-based microscopy; assay type: cell-based
Outline: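 Fibronectin-coated plates (10 µg/mL). Adherent CCRF-CEM cells were exposed to biotin-conjugated molecules at 100 µM for 24 h and washed extensively. Alexa 568-conjugated streptavidin was then added, and extracellular fluorescence on the cell surface was imaged. Controls were not pre-treated and received only fluorescent streptavidin.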

CCRF-CEM = assay: Cytotoxicity against human CCRF-CEM cells at 200 uM after 24 hrs by propidium iodide-based flow cytometry; assay type: cell-based
Outline: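 CCRF-CEM cells were incubated for 24 h with increasing amounts of compound, up to 200 µM final, then stained with propidium iodide to detect dead cells by fluorescence.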

Integrin alpha-4/beta-1 [4] = biological target: T1, Integrin alpha-4/beta-1; assay: Induction of adhesion of alpha4beta1 integrin expressing calcein-labelled human CCRF-CEM cells to neutravidin-coated plates at 0.1 to 10 uM pre-incubated for 2 hrs measured after 1 hr by fluorimetry; assay type: cell-based
Outline: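 Neutravidin-coated plates were pre-treated with biotin-conjugated compound, then calcein-labelled CCRF-CEM cells were added. Adherent cells were quantified by calcein fluorescence. Untreated plates served as control.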

HUVEC = assay: Inhibition of fibronectin adhesion into HUVEC after 1 hr by fluorimetry analysis; assay type: functional, cell-based; conditions: Homo sapiens

T1 sequence (P05556 whole entry): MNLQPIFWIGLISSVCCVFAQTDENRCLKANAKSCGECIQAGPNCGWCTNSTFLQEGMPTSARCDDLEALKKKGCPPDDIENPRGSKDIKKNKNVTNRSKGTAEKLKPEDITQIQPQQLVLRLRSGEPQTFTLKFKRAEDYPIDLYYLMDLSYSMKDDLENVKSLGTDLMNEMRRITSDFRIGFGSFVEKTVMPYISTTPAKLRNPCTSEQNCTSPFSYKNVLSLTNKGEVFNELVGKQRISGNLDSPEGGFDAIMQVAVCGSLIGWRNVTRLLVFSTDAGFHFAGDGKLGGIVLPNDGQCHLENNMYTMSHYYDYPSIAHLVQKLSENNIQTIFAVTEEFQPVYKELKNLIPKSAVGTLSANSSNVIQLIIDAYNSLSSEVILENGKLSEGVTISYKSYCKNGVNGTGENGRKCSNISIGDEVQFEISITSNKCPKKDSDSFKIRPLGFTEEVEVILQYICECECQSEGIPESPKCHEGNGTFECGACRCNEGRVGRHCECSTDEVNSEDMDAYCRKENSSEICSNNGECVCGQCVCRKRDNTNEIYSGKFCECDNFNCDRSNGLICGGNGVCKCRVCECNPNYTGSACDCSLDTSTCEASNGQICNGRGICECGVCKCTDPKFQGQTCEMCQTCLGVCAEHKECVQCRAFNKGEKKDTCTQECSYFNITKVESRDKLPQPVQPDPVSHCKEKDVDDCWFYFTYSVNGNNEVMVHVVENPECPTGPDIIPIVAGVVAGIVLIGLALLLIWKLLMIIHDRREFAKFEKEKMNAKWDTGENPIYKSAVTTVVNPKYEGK
T1 sequence (P13612 whole entry): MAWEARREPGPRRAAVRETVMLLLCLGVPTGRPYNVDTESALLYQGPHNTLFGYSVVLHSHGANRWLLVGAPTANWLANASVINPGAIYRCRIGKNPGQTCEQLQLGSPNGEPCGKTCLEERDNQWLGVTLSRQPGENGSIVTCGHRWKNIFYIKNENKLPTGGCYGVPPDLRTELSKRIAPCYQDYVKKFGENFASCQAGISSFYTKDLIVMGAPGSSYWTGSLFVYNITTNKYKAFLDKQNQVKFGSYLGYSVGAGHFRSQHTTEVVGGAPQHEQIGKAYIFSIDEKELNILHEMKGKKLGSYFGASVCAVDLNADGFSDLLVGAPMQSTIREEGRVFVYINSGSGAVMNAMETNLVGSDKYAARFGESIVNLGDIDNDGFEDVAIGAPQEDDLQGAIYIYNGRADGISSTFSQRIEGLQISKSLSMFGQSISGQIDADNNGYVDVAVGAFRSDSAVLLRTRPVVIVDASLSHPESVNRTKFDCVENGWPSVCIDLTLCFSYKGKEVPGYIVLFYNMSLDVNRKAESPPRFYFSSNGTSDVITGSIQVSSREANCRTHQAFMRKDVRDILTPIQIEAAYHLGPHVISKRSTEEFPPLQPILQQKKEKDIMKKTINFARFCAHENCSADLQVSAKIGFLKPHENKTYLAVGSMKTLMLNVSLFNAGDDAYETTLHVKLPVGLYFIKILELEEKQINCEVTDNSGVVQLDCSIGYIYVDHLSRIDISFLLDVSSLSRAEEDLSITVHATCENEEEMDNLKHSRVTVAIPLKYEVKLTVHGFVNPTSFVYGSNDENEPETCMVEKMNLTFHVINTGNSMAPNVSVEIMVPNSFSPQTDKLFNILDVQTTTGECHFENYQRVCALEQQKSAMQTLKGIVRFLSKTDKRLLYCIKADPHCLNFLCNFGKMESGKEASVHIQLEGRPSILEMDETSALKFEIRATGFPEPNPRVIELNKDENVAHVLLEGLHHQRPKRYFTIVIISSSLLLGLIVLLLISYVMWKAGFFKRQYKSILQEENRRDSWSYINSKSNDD

In the case of `Cc1cccc(C)c1NC(=O)Nc1ccc(CC(=O)Nc2ccc(OCC(=O)O)c(CCC(=O)NCCCCCCCCCCCCN)c2)cc1`, the Activity (Integrin alpha-4/beta-1 [1]) is reported as “Active” and the IC50 (Integrin alpha-4/beta-1 [2]) is reported as 123 µM.
In the case of `Cc1cccc(C)c1NC(=O)Nc1ccc(CC(=O)NCCCCCCCCCCCCNC(=O)CCCC[C@@H]2SC[C@@H]3NC(=O)N[C@@H]32)cc1`, the Activity (Integrin alpha-4/beta-1 [3]) is reported as “inactive”, the Activity (CCRF-CEM) is reported as “Non-toxic” and the Activity (Integrin alpha-4/beta-1 [4]) is reported as “inactive”. It also gave an IC50 (Integrin alpha-4/beta-1 [2]) of 97.7 µM.
`Cc1cccc(C)c1NC(=O)Nc1ccc(CC(=O)Nc2ccc(OCC(=O)OC(C)(C)C)c(CCC(=O)O)c2)cc1` gave an IC50 (Integrin alpha-4/beta-1 [2]) of 68.4 µM.
With `Cc1cccc(C)c1NC(=O)Nc1ccc(CC(=O)N[C@@H](CC(C)C)C(=O)N[C@@H](CC(=O)O)C(=O)N[C@H](C(=O)NCCc2ccccc2)C(C)C)cc1` the IC50 (Integrin alpha-4/beta-1 [2]) was 36.3 µM and the inhibition (HUVEC) was “inactive”.
With `Cc1cccc(C)c1NC(=O)Nc1ccc(CC(=O)Nc2ccc(OCC(=O)O)c(CCC(=O)NCCOCCOCCOCCOCCOCCN)c2)cc1` the Activity (Integrin alpha-4/beta-1 [1]) was “inactive” and the IC50 (Integrin alpha-4/beta-1 [2]) was 170 µM.
In the case of `Cc1cccc(C)c1NC(=O)Nc1ccc(CC(=O)O)cc1`, the IC50 (Integrin alpha-4/beta-1 [2]) is reported as > 1000 µM.
For `Cc1cccc(C)c1NC(=O)Nc1ccc(CC(=O)Nc2ccc(OCC(=O)O)c(CCC(=O)NCCCCCCCCCCCCNC(=O)CCCC[C@@H]3SC[C@@H]4NC(=O)N[C@@H]43)c2)cc1`, the Activity (Integrin alpha-4/beta-1 [3]) was “Active”, the Activity (CCRF-CEM) was “Non-toxic” and the Activity (Integrin alpha-4/beta-1 [4]) was “Active”. The IC50 (Integrin alpha-4/beta-1 [2]) was 14.1 µM.
`Cc1cccc(C)c1NC(=O)Nc1ccc(CC(=O)NCCCCCCCCCCCCN)cc1` was tested, and the IC50 (Integrin alpha-4/beta-1 [2]) was 151 µM.
`Cc1cccc(C)c1NC(=O)Nc1ccc(CC(=O)N[C@@H](CC(C)C)C(=O)N[C@@H](CC(=O)O)C(=O)N[C@H](C(=O)NCCCCCCCCCCCCN)C(C)C)cc1` was tested, and the IC50 (Integrin alpha-4/beta-1 [2]) was 2.6 µM and the inhibition (HUVEC) was “inactive”.
